# Assay: Toxicity liver stage against HepG2, at 10uM
# Assay type: cell-based
# Design: test concentration 10 uM, cell line HepG2-A16-CD81EGFP
# Conditions: human, HepG2-A16-CD81EGFP cells; read-out: INHIBITION
# Outline: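 Uninfected HepG2-A16-CD81EGFP cells, 3 × 10^3 per well, 1536-well, plated on prespotted compound at 10 μM final, parasite-free screening media added to match infected plates; puromycin 10 μM positive, DMSO 0.5% negative; run in parallel with 48 h PbLuc assay at 37 °C, 5% CO2; viability by CellTiter-Glo luminescence, normalized to controls.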
row,Compound,cytotoxicity at 10 µM [%]
1,O=C(NCCn1cccn1)C1CCC(=O)N(CC2CCCCC2)C1 (stereo unspecified),6.8
2,Cc1ccc(S(=O)(=O)c2ncccc2CN2CCOCC2)cc1,-41
3,CCSc1ccccc1C(=O)NCCN1CCC(c2cccs2)CC1,-7.98
4,CCOCC1COCCC12CCN(C(=O)C1=CCCC1)CC2 (stereo unspecified),-2.35
5,CC(=O)NCC(=O)N1CCc2nc(-c3ccccc3)nc(C)c2CC1,-2.54
6,O=S(=O)(C1CC1)N1CCc2ncc(Cn3cccn3)n2CC1,9.58
7,Cc1nc(-c2ccc(F)cc2)nc2c1CCN(C(=O)CN(C)C)CC2,-1.65
8,CCOC(=O)C1CN(C(=O)COC)Cc2ncn(CC)c21 (stereo unspecified),6.01
9,COC1COC2(CCN(C(=O)c3ncccn3)CC2)C1 (stereo unspecified),6.07
10,Cc1nc([C@@H]2C[C@@H]3CCN(Cc4cnn(C)c4)C[C@H]3O2)sc1C,-3.49
11,O=C(c1ccc(Cn2cc(Br)cn2)cc1)N1CCOCC1,-13.6
12,CCn1nc(C)c2nc(C)nc(NC3CCCC3)c21,9.12
13,Cc1cc(C(F)(F)F)nn1C(C)C(=O)NN1CCN(C)CC1 (stereo unspecified),20.4
14,Cc1ccc(CNC(=O)Cn2ncc3c2c(C)nn3C)cc1,22.2
15,CCC(O)Cn1nc(-c2ccc(C(=O)O)cc2)cc1-c1ccc(F)cc1 (stereo unspecified),1.24
16,COCCN1CCCC(c2ccnc3c(C(N)=O)cnn23)C1 (stereo unspecified),2.05
17,Fc1ccc(-c2cnc(C3CCNCC3)cn2)cc1,-7.14
18,CNC(=O)C1(C)CCCN1Cc1cnn(C)c1C (stereo unspecified),5.45
19,CC(=O)N1Cc2ccccc2OC2(CCN(C(=O)C3CC3)CC2)C1,9.91
20,O[C@H]1CN(Cc2cccc(C(F)(F)F)c2)CC[C@@]12CCCO2,-19.6
21,CC(=O)N1CCCC(c2ccc(Cc3ccccc3)cn2)C1 (stereo unspecified),-20.6
22,CCCn1ncc(CN2C[C@@H]3CCCN3C[C@H]2CCSC)c1C,-11.2
23,CC(C)S(=O)(=O)N1CCC(c2[nH]ncc2S(C)(=O)=O)C1 (stereo unspecified),-21.5

row,Compound,cytotoxicity at 10 µM [%]
1,CN(C)c1cncc(C2CCN(CC3(O)CCCCC3)CC2)n1,-30
2,CCSCCN1CCCN(S(C)(=O)=O)CC1,-2.75
3,Cc1cnn(-c2ccc(S(N)(=O)=O)cc2F)c1,1.64
4,COc1ccc(C2CCCN2c2ccc(C#N)cn2)c(OC)c1 (stereo unspecified),-3.42
5,Cc1nccn1-c1ccc(CNS(=O)(=O)N2CCCC(C)C2)cn1 (stereo unspecified),5.39
6,CN1CCC(NC(=O)Nc2cnn(-c3ccccc3Cl)c2)C1=O (stereo unspecified),-4.17
7,Cc1cccc(Oc2ccccc2CNC(=O)C2CCC(=O)NC2)c1 (stereo unspecified),10.6
8,CC1CN(C)c2ccccc2CN1CCn1cncn1 (stereo unspecified),-12.7
9,Cc1ccc(CNCc2nccn2C)c(OC(C)(C)C)c1,-2.58
10,Cc1csc(CN(C)C(C)C(=O)N2CCc3ccccc3C2)n1 (stereo unspecified),-11.7
11,Cc1nc(S(=O)(=O)NCCC(=O)NCc2ccc(C#N)cc2)cn1C,5.17
12,CS(=O)(=O)Cc1ccc(Cl)cc1NCc1ccccc1F,6.8
13,N#Cc1ccccc1N1CCCN(CC(=O)Nc2ccc(Cl)cn2)CC1,-0.539
14,Cc1cc(C)c(CNC(=O)C(C)Oc2ccccc2C#N)c(=O)[nH]1 (stereo unspecified),4.59
15,Cc1ccc(C(CNCc2cccn2C)N2CCOCC2)s1 (stereo unspecified),14.9
16,COc1ccc(CNCC2CCN(CCO)CC2)cc1F,-3.71
17,CCNC(=O)NC1CCN(c2ccc(S(=O)(=O)CC)cc2)CC1,7.89
18,Cc1c(C(=O)NCC(C)C)nnn1-c1cccc2c1CCN(C(C)C)C2,-12.3
19,Cc1nc(C)n(C2CCCN(C(=O)CCc3cscn3)C2)n1 (stereo unspecified),6.74
20,CC(=O)NC(C)C(=O)N(Cc1ccc(C)c(C)c1)C1CC1 (stereo unspecified),8.77
21,CC(C)(C)Cc1noc2ncc(C(=O)N3CCSCC3)cc12,-0.779
22,CC(C)(C)C(O)CN1CCN(Cc2nccn2CC(F)(F)F)CC1 (stereo unspecified),4.77
23,CN(C)C(CNC(=O)c1ncoc1-c1ccccc1)c1ccsc1 (stereo unspecified),-0.303

row,Compound,cytotoxicity at 10 µM [%]
1,Nc1c(Cl)cnn1C1CCN(Cc2ccccc2)C1 (stereo unspecified),0.648
2,O=C(NCc1ccco1)Nc1ccc2nc(N3CCOCC3)oc2c1,4.17
3,CC(C)(O)CN1CCN(C(=O)COCC(F)(F)F)CC1,-12.9
4,Cc1nn(C(C)(C)C)c(C)c1C(=O)NCC1(C(N)=O)CCOCC1,3.28
5,Cc1nc(CN2CCCC(N(C)c3cnc4ccccc4n3)C2)no1 (stereo unspecified),-14.6
6,CC(NC1CCN(CCc2ccncc2)CC1)c1cnn(C(C)C)c1 (stereo unspecified),-4.97
7,CC(=O)N1CCN(C(=O)NCCCc2cn[nH]c2C)CC1,12.1
8,CC(C)c1nnc(CNc2nc(-c3cccnc3)nc3c2CCC3)n1C,8.74
9,CCc1ncc2c(n1)CN(Cc1nc(C)c(C)o1)CC2,2.92
10,O=C1N(c2ccsc2)CCC12CCCN(c1ncc(F)cn1)C2 (stereo unspecified),-105
11,O=C(C1=CCCC1)N1C[C@@H]2COC[C@]2(COCC2CC2)C1,-96.2
12,Cc1cccc(CN2C(=O)CC[C@@H]3[C@H]2CCN3CC2CCOCC2)n1,5.89
13,COCC(=O)N1CC[C@H]2C[C@H](C)O[C@@H]2C1,-0.877
14,CCC[C@H]1CN(Cc2ccc3c(c2)OCCO3)C[C@@H]1NC(=O)COC,-4.19
15,COc1ccc(-n2nc(C)c(C(C)=O)c2C)cc1CO,11.2
16,COc1ccc2[nH]cc(C(=O)N3CC[C@H](CO)[C@@H](O)C3)c(=O)c2c1,1.26
17,COc1cc2c(cc1CN1C[C@@H](CN3CCOCC3)[C@@H](CO)C1)CCC2,-2.37
18,C=C(C)COc1cccc(CNC(COC)c2ccnn2C)c1 (stereo unspecified),-3.57
19,O=C(c1c[nH]c(=O)[nH]1)N1CCCC2(CCC(=O)N(C3CCCC3)C2)C1 (stereo unspecified),-3.74
20,CCOc1ccccc1CN(CC)Cc1ccc(S(=O)(=O)NC)cc1,-0.943
21,Cc1cc(C)cc(-n2ncc3c2CCCC3N)c1 (stereo unspecified),7.63
22,Cc1nc(CNC(=O)c2cc(Cn3ccnc3C(C)C)[nH]n2)sc1C,2.99
23,Cc1ccc(C2(O)CCN(C(=O)c3ccc(S(N)(=O)=O)cc3)CC2)nc1,-2.13

row,Compound,cytotoxicity at 10 µM [%]
1,CN(C)C(C(=O)N1CC(Oc2ccccc2F)C1)c1ccc(F)cc1 (stereo unspecified),1.28
2,CC(C)=CCN1CC2(CCN(Cc3cccc(C#N)c3)CC2)CC1=O,-4.39
3,O=C1CN(Cc2cc(O)c3cccc(F)c3n2)CCN1C1CCCC1,4.45
4,O=C(c1ccon1)N1CCc2ncnc(NCc3ccccn3)c2CC1,0.436
5,Cc1nc2ccc(-n3ncnc3[C@@H]3CCCN3S(C)(=O)=O)cc2s1,-11.5
6,CN(C)CCN1CC2(CCCN(c3ncc(Cl)cc3F)C2)CCC1=O (stereo unspecified),-13.6
7,COc1cc(OC)cc(-c2cccc3c2OC(CN)C3)c1 (stereo unspecified),-53
8,CCNc1ncc(C(=O)NC2CCSC2)cn1 (stereo unspecified),-8.85
9,CC(O)CN1CCN(Cc2cccc(C(=O)N3CCCCC3)c2)CC1 (stereo unspecified),-4.83
10,Cc1cnn(CC2CCCN2Cc2cn3ccsc3n2)c1 (stereo unspecified),-1.75
11,CC(C)c1noc(CCC(=O)N2CCN(Cc3ccncc3)CC2)n1,-9.08
12,N#CC1(NC(=O)CN2CCC(c3ccnn3CCO)CC2)CCCC1,2.85
13,CN(Cc1cccc(F)c1)C(=O)CN1CCOC(Cn2cncn2)C1 (stereo unspecified),-2.09
14,Cc1ccc(-c2nnc(CNCCn3cccn3)o2)cc1,-26.1
15,Cc1nc(C)n(CC2CCCN2CCOc2cccc(F)c2)n1 (stereo unspecified),-0.945
16,CCc1nc(C2CCCN2C(=O)c2cnc[nH]2)no1 (stereo unspecified),-13.6
17,CNc1snc(C)c1C(=O)N1CCCC(n2ccnc2C)C1 (stereo unspecified),-14.1
18,Cc1cnn(C2CCCN(C(=O)c3cc(Cl)c4c(c3)OCO4)C2)c1 (stereo unspecified),-5.25
19,O=C(NC1CC1)C1CCN(c2snc3ccccc23)CC1,-5.43
20,Cn1ccc(CN2CCC(OCCc3ccccc3)CC2)cc1=O,-4.43
21,Cc1cc(C(=O)N2CCCCC2C)ccc1NCC(=O)N1CCOCC1 (stereo unspecified),4.08
22,CN1CCN(c2cc(CNC(=O)c3ccc(=O)n(C)c3)ccn2)CC1,-6.95
23,Cn1cc(Cl)cc1C(=O)N1CCN(Cc2ccsc2)CC1,-2.86

row,Compound,cytotoxicity at 10 µM [%]
1,CCn1ncc2c1CCCC2NCc1ccc(OC)c(C)c1 (stereo unspecified),-8
2,COCCN1CCN(Cc2cccc(C(N)=O)c2)CC1C (stereo unspecified),0.794
3,Cc1cc(C(=O)NCc2ccc(N3CCCC(C(N)=O)C3)cc2)[nH]n1 (stereo unspecified),4.23
4,O=C(NCC(F)(F)F)C1CSCN1S(=O)(=O)c1ccc(F)cc1 (stereo unspecified),1.85
5,N#Cc1ccccc1OCCN1CCCC1Cn1cccn1 (stereo unspecified),-9.14
6,N#Cc1ccc(N2CC3(CCN(c4nccs4)C3)C2)nc1,-12.5
7,CCOCc1cnc2n1CCN(C(=O)Cc1ccccn1)C2C (stereo unspecified),8.04
8,c1csc(CN2CCCn3cnc(COCC4CC4)c3C2)n1,9.7
9,O=C(c1cnccn1)N1CC[C@@H]2CO[C@@H](CN3CCCC3)[C@@H]2C1,-1.19
10,CCOCC1c2c(cnn2C)CCN1C(=O)c1cc(C)on1 (stereo unspecified),-81.9
11,CN(C)Cc1cnc2n1CCN(C(=O)Cc1cccc(F)c1)CC2,-11.7
12,Cc1ccc(OCC(=O)N2C[C@@H]3CN(C)CCO[C@@H]3C2)cc1,-0.204
13,O=C(NCc1ccco1)[C@H]1CC[C@@H]2[C@@H](CCN2c2ncc(F)cn2)O1,-78.4
14,CN1CCN(C(=O)c2nc3c(s2)CCCN3C(=O)C2CC2)CC1,1.82
15,COC(=O)CCC(=O)N1CCCC2(CCCN2Cc2cccc(F)c2)C1 (stereo unspecified),-104
16,CC(C)CN1CCCC12CCN(c1nncs1)C2 (stereo unspecified),1.81
17,COCCC(=O)N1CC[C@@H](N2CCOCC2)[C@@H]1Cc1ccccc1,-70.4
18,O=C([C@H]1C[C@H]2OCC[C@H]2N(Cc2cccnc2)C1)N1CCCO1,-2.83
19,CCNc1ncc(C(=O)NC2CCC(n3cnnc3)CC2)cn1 (stereo unspecified),9.45
